{"data": "Published values collected from several papers", "target": "Serine/threonine-protein kinase pim-2 (PIM2, Homo sapiens, UniProt Q9P1W9)", "note": "Each line is one published result; the experiments were not run side by side."}
{"SMILES": "CC(C)CC(=O)N1CCc2nc(-c3ccc(Br)cc3)nc(N(C)Cc3ccccc3)c2C1", "effect on": "cell-free assay", "method": "competition with immobilised ligand", "concentration": "0.1 µM", "measurement": "remaining binding", "result": "100%"}
{"SMILES": "CNc1cccc2cc(C(=O)Nc3ccc(C(=O)O)cc3)c(=O)[nH]c12", "effect on": "enzyme activity", "mode": "inhibitor", "concentration": "10 µM", "measurement": "inhibition", "result": "13%"}
{"SMILES": "C=CC(=O)Nc1cc(Nc2nccc(Nc3cc(Cl)c(F)cc3C(C)(C)O)n2)c(OC)cc1N1CC[C@@H](N(C)C)C1", "effect on": "enzyme activity", "mode": "inhibitor", "concentration": "1 µM", "measurement": "inhibition", "result": "16%"}
{"SMILES": "CC(=O)N1CCC(c2ccc(C(=O)NC(=N)N)cc2C(F)(F)F)CC1", "effect on": "cell-free assay", "method": "competition with immobilised ligand", "concentration": "1 µM", "measurement": "remaining binding", "result": "100%"}
{"SMILES": "CN1CC(Oc2cnc(C#N)cc2-c2ccn3nc(NC(=O)C4CC4)cc3c2)C1", "effect on": "enzyme activity", "mode": "inhibitor", "concentration": "1 µM", "measurement": "inhibition", "result": "4%"}
{"SMILES": "FC(F)(F)Oc1cccc(-c2cnc3ccc(-c4ccncc4)nn23)c1", "effect on": "enzyme activity", "mode": "inhibitor", "method": "radiometric", "concentration": "1 µM", "measurement": "activity vs control", "result": "88%"}
{"SMILES": "N#CCCc1ccc2c(c1)-c1[nH]c3ccc([N+](=O)[O-])cc3c1CC(=O)N2", "effect on": "cell-free assay", "concentration": "0.5 µM", "measurement": "remaining signal", "result": "104%"}
{"SMILES": "Oc1cccc(-c2nc(N3CCOCC3)c3oc4ncccc4c3n2)c1", "effect on": "enzyme activity", "mode": "inhibitor", "concentration": "10 µM", "measurement": "remaining activity", "result": "90%"}
{"SMILES": "CS(=O)(=O)Nc1cccc(-c2csc(NC(=O)CSc3nc4nccnc4c(=O)n3CCc3ccccc3)n2)c1", "effect on": "enzyme activity", "mode": "inhibitor", "concentration": "10 µM", "measurement": "inhibition", "result": "-8%"}
{"SMILES": "Cn1c(=O)n(-c2ccc(C(C)(C)C#N)cc2)c2c3cc(-c4cnc5ccccc5c4)ccc3ncc21", "effect on": "enzyme activity", "mode": "inhibitor", "concentration": "10 µM", "measurement": "remaining activity", "result": "94%"}
{"SMILES": "COc1cc(Nc2c(C#N)cnc3cc(OCCCN4CCN(C)CC4)c(OC)cc23)c(Cl)cc1Cl", "effect on": "cell-free assay", "concentration": "0.5 µM", "measurement": "remaining signal", "result": "111%"}
{"SMILES": "CNC(=O)c1ccc(Nc2ncc(C(F)(F)F)c(NCc3nccnc3N(C)S(C)(=O)=O)n2)cc1", "effect on": "cell-free assay", "method": "competition with immobilised ligand", "concentration": "0.1 µM", "measurement": "remaining binding", "result": "100%"}
{"SMILES": "CNC(=O)c1cc(Oc2ccc(NC(=O)Nc3ccc(Cl)c(C(F)(F)F)c3)cc2)ccn1", "effect on": "enzyme activity", "mode": "inhibitor", "concentration": "10 µM", "measurement": "inhibition", "result": "9%"}
{"SMILES": "CC(C)(C)C(=O)c1sc(NC2CCCCC2)nc1N", "effect on": "enzyme activity", "mode": "inhibitor", "concentration": "10 µM", "measurement": "remaining activity", "result": "109%"}
{"SMILES": "CSc1nc(C)c(-c2ccnc(Nc3ccc(N4CCOCC4)cc3)c2)[nH]1", "effect on": "enzyme activity", "mode": "inhibitor", "concentration": "10 µM", "measurement": "inhibition", "result": "-4.8%"}
{"SMILES": "O=C1CCc2cc(Nc3cc(OC4CCOCC4)c([N+](=O)[O-])cc3Cl)ccc2N1", "effect on": "cell-free assay", "method": "competition with immobilised ligand", "concentration": "1 µM", "measurement": "remaining binding", "result": "84%"}
{"SMILES": "Cc1ccc(C(=O)NCc2ccsc2)cc1C#Cc1cn(C(C)C)c2ncnc(N)c12", "effect on": "enzyme activity", "mode": "inhibitor", "concentration": "1 µM", "measurement": "activity vs control", "result": "92%"}
{"SMILES": "Cc1nc(N2CC[C@@H](O)C2)ncc1-c1cc(C(F)(F)F)cc2[nH]ncc12", "effect on": "binding", "method": "competition with immobilised ligand", "concentration": "1 µM", "measurement": "remaining binding", "result": "89%"}
{"SMILES": "O=C(Nc1cnn(-c2csc(C(=O)NC3COC3)c2)c1)Nc1ccccc1Cl", "effect on": "enzyme activity", "mode": "inhibitor", "concentration": "5 µM", "measurement": "remaining activity", "result": "96.4%"}
{"SMILES": "COc1ccc2c(c1)O[C@@H](c1ccc(OC)c(OC)c1)C[C@H]2NC(=O)C1(c2ccc3c(c2)OC(F)(F)O3)CC1", "effect on": "cell-free assay", "method": "competition with immobilised ligand", "concentration": "1 µM", "measurement": "remaining binding", "result": "100%"}
{"SMILES": "Cc1cc(NC(=O)c2cccc3cc(-c4cccc5[nH]nc(N)c45)ccc23)ccc1F", "effect on": "enzyme activity", "mode": "inhibitor", "concentration": "0.1 µM", "measurement": "activity vs control", "result": "87%"}
{"SMILES": "CCN(CC)c1ccc(C2=NNC(=O)CC2C)cc1[N+](=O)[O-] (stereo not shown)", "effect on": "enzyme activity", "mode": "inhibitor", "concentration": "10 µM", "measurement": "remaining activity", "result": "108%"}
{"SMILES": "O=C1NC(=O)c2cc(Nc3ccc(F)cc3)c(Nc3ccc(F)cc3)cc21", "effect on": "cell-free assay", "concentration": "0.5 µM", "measurement": "remaining signal", "result": "98.6%"}
{"SMILES": "CC(C)(C)c1nc(-c2cccc(NS(=O)(=O)c3c(F)cccc3F)c2F)c(-c2ccnc(N)n2)s1", "effect on": "enzyme activity", "mode": "inhibitor", "method": "radiometric", "concentration": "1 µM", "measurement": "remaining activity", "result": "77%"}
{"SMILES": "Cc1cnc(NC2CCOCC2)nc1-n1cnc(C(=O)NC(CN)c2cc(F)cc(Cl)c2)c1 (stereo not shown)", "effect on": "enzyme activity", "mode": "inhibitor", "method": "radiometric", "concentration": "1 µM", "measurement": "remaining activity", "result": "100%"}
{"SMILES": "C[C@@H]1CN(c2cc(-c3n[nH]c4ccc(OC5(C)CC5)cc34)ncn2)C[C@H](C)O1", "effect on": "cell-free assay", "method": "competition with immobilised ligand", "concentration": "0.1 µM", "measurement": "remaining binding", "result": "88%"}
{"SMILES": "Nc1nc(Nc2ccccc2)sc1C(=O)c1c(F)cccc1F", "effect on": "enzyme activity", "mode": "inhibitor", "concentration": "10 µM", "measurement": "remaining activity", "result": "91%"}
{"SMILES": "CCN(CC)CCNC(=O)c1c(C)[nH]c(/C=C2\\C(=O)Nc3ccc(F)cc32)c1C", "effect on": "cell-free assay", "concentration": "0.5 µM", "measurement": "remaining signal", "result": "97.2%"}
{"SMILES": "COc1cc2ncnc(Nc3ccc(Oc4ccccc4)c(C)c3C)c2cc1OC", "effect on": "enzyme activity", "mode": "inhibitor", "concentration": "1 µM", "measurement": "inhibition", "result": "-2%"}
{"SMILES": "N#Cc1ccc(Nc2ccc3[nH]c(=O)[nH]c3c2)c(Cl)c1", "effect on": "cell-free assay", "method": "competition with immobilised ligand", "concentration": "1 µM", "measurement": "remaining binding", "result": "83%"}
{"SMILES": "COc1cc(Nc2cnc(C#N)c(O[C@H](C)CN(C)C)n2)ncc1-c1cnn(C)c1", "effect on": "enzyme activity", "mode": "inhibitor", "method": "radiometric", "concentration": "10 µM", "measurement": "remaining activity", "result": "77%"}
